Assay results taken from ChEMBL document CHEMBL1155635, “New cytotoxic sesquiterpenes from the gorgonian Isis hippuris” (2000).
In brackets after ≈: the same amount, converted by molar mass.

Assays:
Type in all cases: functional
P388 = test: Cytotoxicity against mouse P388 cells by MTT method; conditions: for EC50: Mus musculus, P388, read-out: ED50 (the source's name)
In short: (§1)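 Modified MTT colorimetric assay. P-388 cells were a gift from an outside laboratory; A549 and HT-29 came from ATCC. Cells were treated at eight concentrations of pure compound, 50 to 5 × 10-6 µg/mL. Growth was expressed as percent of control incubations, run in triplicate. ED50 is the dose inhibiting cell growth by 50%.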

A549 = test: Cytotoxicity against human A549 cells by MTT method; conditions: read-out: ED50 (the source's name); in short: as §1
HT-29 = test: Cytotoxicity against human HT29 cells by MTT method; conditions: for EC50: Homo sapiens, HT-29, read-out: ED50 (the source's name); in short: as §1

Structure (SMILES) | EC50 (P388) [µg/mL] | EC50 (A549) [µg/mL] | EC50 (HT-29) [µg/mL] | ED50 (P388) [×10⁻⁶ ug/ml] | ED50 (HT-29)
C[C@@H]1CC(=O)[C@@]23[C@@H](C)C(C(=O)O)=C[C@]2(C)CC[C@@H]13 [SUBERGORGIC ACID] | 13.3 (≈ 53.6 µM) | > 50 | > 50 |  | 
C[C@H]1CC[C@H]2[C@@H]3CC(=O)[C@H](C)[C@@]13CC2(C)C [SUBEROSANONE] |  | 0.036 (≈ 0.163 µM) |  | <5 | <5 ×10⁻⁶ ug/ml
C=C1[C@@H](OC(C)=O)C[C@H]2[C@@H]3CC[C@H](C)[C@]12CC3(C)C [SUBEROSENOL A ACETATE] | 0.0076 | 0.08 |  |  | 3.6 ×10⁻⁴ ug/ml
C=C1[C@@H](O)C[C@H]2[C@@H]3CC[C@H](C)[C@]12CC3(C)C [SUBEROSENOL A] |  | 0.0051 (≈ 0.0231 µM) |  | <5 | <5 ×10⁻⁶ ug/ml
C=C1[C@H](OC(C)=O)C[C@H]2[C@@H]3CC[C@H](C)[C@]12CC3(C)C [SUBEROSENOL B ACETATE] | 0.074 | 0.36 | 0.005 |  | 
C=C1[C@H](O)C[C@H]2[C@@H]3CC[C@H](C)[C@]12CC3(C)C [SUBEROSENOL B] | 3.4 (≈ 15.4 µM) | 0.2 (≈ 0.908 µM) | 2.1 (≈ 9.53 µM) |  | 
